Data: ChEMBL document CHEMBL4304816, “A Novel Biphenyl-based Chemotype of Retinoid X Receptor Ligands Enables Subtype and Heterodimer Preferences” (ACS Med Chem Lett, 2019)
pEC50: −log10 of the molar value. Calls of active or inactive are those of the source. No cut-off for these calls is given here.

How the values were obtained:
Format in all cases: cell-based
[1] = molecular target: T1, Retinoic acid receptor RXR-alpha (Homo sapiens) (UniProt P19793); assay: Agonist activity at Gal4-LBD fused RXRalpha (unknown origin) expressed in HEK293T cells at 30 uM after 14 to 16 hrs by dual-Glo luciferase assay
T1 sequence (whole entry): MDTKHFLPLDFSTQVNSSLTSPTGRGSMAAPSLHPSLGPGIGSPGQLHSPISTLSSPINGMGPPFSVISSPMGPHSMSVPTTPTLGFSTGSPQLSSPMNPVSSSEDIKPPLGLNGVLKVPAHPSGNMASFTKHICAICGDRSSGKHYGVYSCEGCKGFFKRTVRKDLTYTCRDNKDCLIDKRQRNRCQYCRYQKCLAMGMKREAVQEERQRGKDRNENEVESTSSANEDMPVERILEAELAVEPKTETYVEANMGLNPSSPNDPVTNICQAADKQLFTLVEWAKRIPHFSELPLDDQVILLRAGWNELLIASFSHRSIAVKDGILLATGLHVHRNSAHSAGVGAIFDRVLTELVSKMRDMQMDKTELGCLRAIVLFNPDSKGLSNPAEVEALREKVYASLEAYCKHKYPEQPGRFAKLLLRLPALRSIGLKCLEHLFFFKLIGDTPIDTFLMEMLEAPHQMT

[2] = molecular target: T2, Retinoic acid receptor RXR-beta (Homo sapiens) (UniProt P28702); assay: Agonist activity at Gal4-LBD fused RXRbeta (unknown origin) expressed in HEK293T cells at 30 uM after 14 to 16 hrs by dual-Glo luciferase assay
T2 sequence (whole entry): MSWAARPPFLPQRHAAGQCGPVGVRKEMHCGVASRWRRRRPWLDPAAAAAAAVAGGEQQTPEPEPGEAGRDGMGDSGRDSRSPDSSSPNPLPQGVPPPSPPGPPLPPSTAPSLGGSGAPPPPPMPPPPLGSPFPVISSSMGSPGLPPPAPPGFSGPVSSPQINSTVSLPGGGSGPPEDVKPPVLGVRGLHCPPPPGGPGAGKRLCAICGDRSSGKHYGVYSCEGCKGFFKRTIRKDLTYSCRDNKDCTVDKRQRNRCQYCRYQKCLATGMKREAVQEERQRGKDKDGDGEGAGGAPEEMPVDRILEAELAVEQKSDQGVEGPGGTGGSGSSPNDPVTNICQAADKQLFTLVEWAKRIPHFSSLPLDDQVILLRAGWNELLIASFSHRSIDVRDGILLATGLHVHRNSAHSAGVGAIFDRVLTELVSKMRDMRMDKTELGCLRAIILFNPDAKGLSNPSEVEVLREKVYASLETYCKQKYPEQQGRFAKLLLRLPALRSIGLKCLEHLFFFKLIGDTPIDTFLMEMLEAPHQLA

[3] = molecular target: T3, Retinoic acid receptor RXR-gamma (Homo sapiens) (UniProt P48443); assay: Agonist activity at Gal4-LBD fused RXRgamma (unknown origin) expressed in HEK293T cells at 30 uM after 14 to 16 hrs by dual-Glo luciferase assay
T3 sequence (whole entry): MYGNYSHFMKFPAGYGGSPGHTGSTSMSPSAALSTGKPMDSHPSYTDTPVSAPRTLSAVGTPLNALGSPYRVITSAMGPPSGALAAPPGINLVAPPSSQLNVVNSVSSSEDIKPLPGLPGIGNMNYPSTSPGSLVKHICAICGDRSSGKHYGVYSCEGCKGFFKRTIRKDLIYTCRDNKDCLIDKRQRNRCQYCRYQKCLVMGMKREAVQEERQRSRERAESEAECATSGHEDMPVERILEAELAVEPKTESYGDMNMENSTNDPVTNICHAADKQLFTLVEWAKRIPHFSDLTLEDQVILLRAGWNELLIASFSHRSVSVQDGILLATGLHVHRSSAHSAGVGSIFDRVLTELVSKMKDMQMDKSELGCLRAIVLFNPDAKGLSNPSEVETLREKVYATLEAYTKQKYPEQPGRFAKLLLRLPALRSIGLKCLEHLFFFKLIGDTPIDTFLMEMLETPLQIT

[4] = molecular target: T1, Retinoic acid receptor RXR-alpha (Homo sapiens); assay: Agonist activity at Gal4-LBD fused RXRalpha (unknown origin) expressed in HEK293T cells assessed as fold activation after 14 to 16 hrs by dual-Glo luciferase assay relative to untreated control
Summary of the method: (§1)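 Gal4-hybrid RXRα/β/γ reporter gene assays in HEK293T cells. Fold activation is the maximal fold activation versus 0.1% DMSO.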

[5] = molecular target: T3, Retinoic acid receptor RXR-gamma (Homo sapiens); assay: Agonist activity at Gal4-LBD fused RXRgamma (unknown origin) expressed in HEK293T cells at 10 uM after 14 to 16 hrs by dual-Glo luciferase assay
[6] = molecular target: T4, Retinoic acid receptor RXR-beta (Homo sapiens, UniProt P28702); assay: Agonist activity at Gal4-LBD fused RXRbeta (unknown origin) expressed in HEK293T cells after 14 to 16 hrs by dual-Glo luciferase assay; summary of the method: as §1
T4 sequence (P28702 whole entry): T2 sequence (whole entry)

[7] = molecular target: T2, Retinoic acid receptor RXR-beta (Homo sapiens); assay: Agonist activity at Gal4-LBD fused RXRbeta (unknown origin) expressed in HEK293T cells assessed as fold activation after 14 to 16 hrs by dual-Glo luciferase assay relative to untreated control; summary of the method: as §1
[8] = molecular target: T5, Retinoic acid receptor RXR-alpha (Homo sapiens, UniProt P19793); assay: Agonist activity at Gal4-LBD fused RXRalpha (unknown origin) expressed in HEK293T cells after 14 to 16 hrs by dual-Glo luciferase assay; summary of the method: as §1
T5 sequence (P19793 whole entry): T1 sequence (whole entry)

[9] = molecular target: T3, Retinoic acid receptor RXR-gamma (Homo sapiens); assay: Agonist activity at Gal4-LBD fused RXRgamma (unknown origin) expressed in HEK293T cells assessed as fold activation at 10 uM after 14 to 16 hrs by dual-Glo luciferase assay relative to untreated control; summary of the method: as §1
[10] = molecular target: T1, Retinoic acid receptor RXR-alpha (Homo sapiens); assay: Agonist activity at Gal4-LBD fused RXRalpha (unknown origin) expressed in HEK293T cells assessed as fold activation at 10 uM after 14 to 16 hrs by dual-Glo luciferase assay relative to untreated control; summary of the method: as §1
[11] = molecular target: T2, Retinoic acid receptor RXR-beta (Homo sapiens); assay: Agonist activity at Gal4-LBD fused RXRbeta (unknown origin) expressed in HEK293T cells assessed as fold activation at 10 uM after 14 to 16 hrs by dual-Glo luciferase assay relative to untreated control; summary of the method: as §1
[12] = molecular target: T6, Retinoic acid receptor RXR-gamma (Homo sapiens, UniProt P48443); assay: Agonist activity at Gal4-LBD fused RXRgamma (unknown origin) expressed in HEK293T cells after 14 to 16 hrs by dual-Glo luciferase assay; summary of the method: as §1
T6 sequence (P48443 whole entry): T3 sequence (whole entry)

[13] = molecular target: T3, Retinoic acid receptor RXR-gamma (Homo sapiens); assay: Agonist activity at Gal4-LBD fused RXRgamma (unknown origin) expressed in HEK293T cells assessed as fold activation after 14 to 16 hrs by dual-Glo luciferase assay relative to untreated control; summary of the method: as §1
[14] = molecular target: T3, Retinoic acid receptor RXR-gamma (Homo sapiens); assay: Agonist activity at Gal4-LBD fused RXRgamma (unknown origin) expressed in HEK293T cells at 20 uM after 14 to 16 hrs by dual-Glo luciferase assay
[15] = molecular target: T2, Retinoic acid receptor RXR-beta (Homo sapiens); assay: Agonist activity at Gal4-LBD fused RXRbeta (unknown origin) expressed in HEK293T cells assessed as fold activation at 30 uM after 14 to 16 hrs by dual-Glo luciferase assay relative to untreated control; summary of the method: as §1
[16] = molecular target: T1, Retinoic acid receptor RXR-alpha (Homo sapiens); assay: Agonist activity at Gal4-LBD fused RXRalpha (unknown origin) expressed in HEK293T cells assessed as fold activation at 30 uM after 14 to 16 hrs by dual-Glo luciferase assay relative to untreated control; summary of the method: as §1
[17] = molecular target: T3, Retinoic acid receptor RXR-gamma (Homo sapiens); assay: Agonist activity at Gal4-LBD fused RXRgamma (unknown origin) expressed in HEK293T cells assessed as fold activation at 30 uM after 14 to 16 hrs by dual-Glo luciferase assay relative to untreated control; summary of the method: as §1
[18] = molecular target: T2, Retinoic acid receptor RXR-beta (Homo sapiens); assay: Agonist activity at Gal4-LBD fused RXRbeta (unknown origin) expressed in HEK293T cells at 10 uM after 14 to 16 hrs by dual-Glo luciferase assay
[19] = molecular target: T1, Retinoic acid receptor RXR-alpha (Homo sapiens); assay: Agonist activity at Gal4-LBD fused RXRalpha (unknown origin) expressed in HEK293T cells at 10 uM after 14 to 16 hrs by dual-Glo luciferase assay

SMILES	Activity [3]	fold change (FC) [4]	Activity [5]	pEC50 [6]	fold change (FC) [7]	pEC50 [8]	other results
COc1cccc(-c2ccc(C(=O)O)cc2)c1	inactive	–	–	–	–	–	Activity [1]: inactive; Activity [2]: inactive
CC(C)(C)c1cc(-c2cccc(C(=O)O)c2)cc(C(C)(C)C)c1	–	31	inactive	5.51	84	5.43	fold change (FC) [9]: 4; fold change (FC) [10]: 32; fold change (FC) [11]: 82
O=C(O)c1ccc(-c2cc(C(F)(F)F)cc(C(F)(F)F)c2)cc1	–	50	–	5.43	122	5.51	pEC50 [12]: 4.90; fold change (FC) [9]: 10; fold change (FC) [10]: 48; fold change (FC) [11]: 120; fold change (FC) [13]: 25
CC(C)Oc1cccc(-c2ccc(C(=O)O)cc2)c1	–	18	–	4.87	19	4.97	Activity [14]: inactive
Cc1cc(C)cc(-c2ccc(C(=O)O)cc2)c1	inactive	26	–	4.73	97	5.02	fold change (FC) [15]: 74; fold change (FC) [16]: 25; fold change (FC) [17]: 2
CC(C)(C)c1cc(-c2ccc(C(=O)O)nc2)cc(C(C)(C)C)c1	–	–	inactive	–	–	–	Activity [18]: inactive; Activity [19]: inactive
Cc1cccc(-c2ccc(C(=O)O)cc2)c1	inactive	–	–	–	–	–	Activity [1]: inactive; Activity [2]: inactive
CC(C)(C)c1cc(-c2ccc(C(=O)O)cn2)cc(C(C)(C)C)c1	–	–	inactive	–	–	–	Activity [18]: inactive; Activity [19]: inactive
CC(C)(C)c1cc(-c2ccc(CCC(=O)O)cc2)cc(C(C)(C)C)c1	–	21	–	5.68	94	5.82	pEC50 [12]: 5.30; fold change (FC) [13]: 17
CCc1cc(CC)cc(-c2ccc(C(=O)O)cc2)c1	–	11	–	5.17	33	5.47	Activity [14]: inactive
